Reference: ChEMBL document CHEMBL4414568, “Development of Novel Irreversible Pyruvate Kinase M2 Inhibitors” (J Med Chem, 2019)
Activity calls are given as the source filed them. No cut-off for these calls is given here.

Legend:
MCF7 = assay: Antiproliferative activity against human MCF7 cells assessed as reduction in cell viability incubated for 24 hrs by MTT assay; type: functional, cell-based; settings: MCF7, 24 h
Summary of the method: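 Cells seeded at 3,500 per well in 10% FBS and left overnight, then exposed to test agent or vehicle in 5% FBS for 24 h. MTT added for 1 h, then medium swapped for DMSO and absorbance read at 560 nm. Viability given as percent of vehicle-treated control. Run in triplicate.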

Pyruvate kinase PKM [1] = biological target: T1, Pyruvate kinase PKM (Homo sapiens, UniProt P14618); assay: Inhibition of recombinant human PKM2 expressed in Escherichia coli at 0.125 to 0.5 uM using PEP as substrate incubated for 20 mins by OxiRed probe-based colorimetric assay relative to control
Summary of the method: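 Recombinant PKM1 or PKM2 incubated with compound at room temperature for 20 min. Remaining activity measured by the same colorimetric kit: PEP + […], PK then pyruvate oxidase, H2O2 read-out. n = 3.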

[2] = biological target: T2, ATP-citrate synthase (Homo sapiens) (UniProt P53396); assay: Binding affinity to ACYL in human PC9 cells incubated for 1 hr by ABPP-SILAC assay; type: cell-based
T2 sequence (whole entry): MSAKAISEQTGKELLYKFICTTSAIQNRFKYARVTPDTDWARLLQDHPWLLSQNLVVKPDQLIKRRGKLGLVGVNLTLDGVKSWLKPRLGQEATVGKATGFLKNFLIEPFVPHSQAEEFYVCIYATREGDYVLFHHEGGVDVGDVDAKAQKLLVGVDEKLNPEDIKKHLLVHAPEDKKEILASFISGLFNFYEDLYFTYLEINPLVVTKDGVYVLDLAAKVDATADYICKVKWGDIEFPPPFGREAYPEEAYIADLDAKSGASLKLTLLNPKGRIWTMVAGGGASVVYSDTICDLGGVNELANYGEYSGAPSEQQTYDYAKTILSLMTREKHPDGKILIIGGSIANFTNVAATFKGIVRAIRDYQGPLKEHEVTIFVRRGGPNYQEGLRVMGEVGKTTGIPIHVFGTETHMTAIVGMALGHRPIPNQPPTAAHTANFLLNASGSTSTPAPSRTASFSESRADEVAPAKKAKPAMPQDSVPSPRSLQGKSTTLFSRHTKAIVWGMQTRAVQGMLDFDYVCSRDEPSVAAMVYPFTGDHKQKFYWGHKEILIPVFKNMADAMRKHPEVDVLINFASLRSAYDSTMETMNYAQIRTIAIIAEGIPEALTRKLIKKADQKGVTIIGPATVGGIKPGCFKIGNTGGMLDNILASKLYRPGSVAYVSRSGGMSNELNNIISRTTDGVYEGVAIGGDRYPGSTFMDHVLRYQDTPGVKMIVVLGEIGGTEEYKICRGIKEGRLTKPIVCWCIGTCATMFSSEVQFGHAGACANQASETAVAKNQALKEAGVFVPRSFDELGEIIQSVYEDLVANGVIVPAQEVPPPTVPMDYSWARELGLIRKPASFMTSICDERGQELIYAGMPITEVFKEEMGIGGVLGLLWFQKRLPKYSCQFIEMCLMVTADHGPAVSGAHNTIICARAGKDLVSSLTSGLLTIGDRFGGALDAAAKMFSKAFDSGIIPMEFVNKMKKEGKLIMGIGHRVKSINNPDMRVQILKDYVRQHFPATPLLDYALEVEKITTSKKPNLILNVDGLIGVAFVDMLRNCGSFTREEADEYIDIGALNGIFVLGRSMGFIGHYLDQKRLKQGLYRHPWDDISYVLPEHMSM
Summary of the method: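 PC-9 cells passaged at least six times in SILAC DMEM with 10% dialyzed FBS plus 100 µg/mL light or 13C/15N-labeled Arg/Lys. Heavy cells got ABPP probe (1 µM) and light cells DMSO, 1 h at 37 °C. Cells mixed 1:1, sonicated, spun at 100,000g, protein normalized to 1 mg/mL. Click biotin-azide, streptavidin bead pulldown 16 h at 4 °C, SDS-PAGE, on-bead trypsin digestion, LC-MS/MS.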

Pyruvate kinase PKM [3] = biological target: T1, Pyruvate kinase PKM; assay: Inhibition of N-(4-(3-(3-(Methylamino)-3-oxopropyl)-5-(4'-(prop-2-yn-1-yloxy)-[1,1'-biphenyl]-4-yl)-1H-pyrazol-1-yl)phenyl)propiolamide binding to PKM2 in human PC9 cells at 1 uM preincubated for 1 hr followed by probe addition and measured after 1 hr using antibody by Western blot analysis; type: cell-based
Summary of the method: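 PC-9 cells pretreated with 1 µM compound or DMSO for 1 h, then alkyne probe added at 0.5, 1 or 2 µM for 1 h at 37 °C. Lysates put through Cu-catalysed click with biotin-azide, streptavidin beads 16 h at 4 °C, washes with 0.5% SDS/PBS, 10% SDS-PAGE and PKM2 Western blot.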

Pyruvate kinase PKM [4] = biological target: T1, Pyruvate kinase PKM; assay: Inhibition of PKM2 in human PC9 cells assessed as reduction in beta-catenin expression incubated for 24 hrs by Western blot analysis; type: cell-based
Summary of the method: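 PC-9 cells seeded at 5 × 10^5 cells/mL; after 24 h given 0–1 µM compound or DMSO for 24 h. Lysates run on 10% SDS-PAGE, transferred to nitrocellulose, probed for PKM2, EGFR, p-STAT3, STAT3, p-β-catenin, β-catenin and β-actin with HRP secondaries, ECL detection.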

PC-9 = assay: Induction of ROS production in human PC9 cells at 0.25 and 0.5 uM incubated for 6 hrs by H2DCFDA dye-based fluorescence assay; type: functional, cell-based
Summary of the method: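 PC-9 cells at 2 × 10^4 per well, after 24 h treated with compound or DMSO for 6 h. Cells washed, given 1X ROS label in assay buffer for 45 min at 37 °C in the dark, fluorescence read at Ex/Em 495/529 nm as an end point. n = 3.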

T1 sequence (P14618 2-531 limits assumed): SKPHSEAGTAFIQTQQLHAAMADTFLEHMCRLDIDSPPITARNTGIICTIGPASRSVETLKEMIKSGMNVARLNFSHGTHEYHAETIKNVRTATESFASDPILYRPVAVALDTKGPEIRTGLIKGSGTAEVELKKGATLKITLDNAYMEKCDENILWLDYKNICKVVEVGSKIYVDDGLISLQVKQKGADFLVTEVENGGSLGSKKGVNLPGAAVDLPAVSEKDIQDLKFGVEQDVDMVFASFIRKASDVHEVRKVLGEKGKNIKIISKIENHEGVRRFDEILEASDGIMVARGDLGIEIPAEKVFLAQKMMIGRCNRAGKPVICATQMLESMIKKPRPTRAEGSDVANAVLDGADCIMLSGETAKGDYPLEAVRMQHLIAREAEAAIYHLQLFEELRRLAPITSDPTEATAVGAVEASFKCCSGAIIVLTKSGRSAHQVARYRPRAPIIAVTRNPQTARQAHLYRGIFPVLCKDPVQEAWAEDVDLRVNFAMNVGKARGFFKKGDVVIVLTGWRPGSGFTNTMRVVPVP

With C#CC(=O)Nc1ccc(-n2nc(CCC(=O)NC)cc2-c2ccc(-c3ccc(C(F)(F)F)cc3)cc2)cc1 the IC50 (MCF7) was 1 µM, the inhibition (Pyruvate kinase PKM [1]) was 30% and the Activity [2] was “Active”. For the same compound, the inhibition (Pyruvate kinase PKM [3]) was “Active”, the inhibition (Pyruvate kinase PKM [4]) was “Dose-dependent effect” and the Activity (PC-9) was “inactive”.
